Assay outcomes: PubChem BioAssay, The Scripps Research Institute Molecular Screening Center
SIAE inh = human SIAE inhibitors, primary screen, biochemical, fluorescence polarization, FP-Rh probe, 1536-well HTS. Sialate O-acetylesterase (Homo sapiens), Q9HAT2. SIAE FP-Rh probe binding. inhibition, % at 9.66 µM. 370,000 compounds, 0.69% hits. AID 1053197, 2014;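 active = inhibition above a cutoff: mean of compounds within the control limits plus 3 SD of those, cut at about 17% in these data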;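 also: 0% = plate median of compound wells and 100% = probe without SIAE protein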
mABHD4 FP = ABHD4 inhibitors, primary screen, biochemical, fluorescence polarization, mouse. inhibition, % at 8.92 µM. purified mABHD4, FP-Rh probe fluorescence polarization. 370,000 compounds, 0.54% hits;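 active = inhibition exceeding the mean over every tested compound plus 3 SD, cut at about 30% in these data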;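 also: 0% = plate median of compound wells and 100% = S159A mutant with DMSO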
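Assay system: wild-type mouse ABHD4 protein; compound: single nominal dose of 8.92 µM, 0.89% DMSO final; schedule: 45 min + 60 min at 25 °C; measured by: FP readout, ex 525 nm / em 598 nm; evaluation: % inhibition of FP-Rh probe binding versus controls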
HTRA1 inhibitor = HTRA1 serine protease inhibitors, primary screen, biochemical, fluorescence polarization, HTS. inhibition, % at 5.96 µM. 340,000 compounds, 0.5% hits. AID 504803, 2011. recombinant HTRA1, FP-rhodamine activity-based probe. Q92743; in the data active = inhibition above about 36%;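 also: 0% = enzyme with DMSO and 100% = wells lacking enzyme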
pPAFAH inh = pPAFAH enzyme inhibitors, primary screen, biochemical, fluorescence polarization, human | Platelet-activating factor acetylhydrolase (Homo sapiens), Q13093 | recombinant pPAFAH, FP-rhodamine probe fluorescence polarization | inhibition, % at 3.39 µM | 330,000 compounds, 1.5% hits;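 active = inhibition above the mean inhibition across the screen plus 3 SD, cut at about 25% in these data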;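 also: inhibitors block binding of the rhodamine activity-based probe so polarization drops; 0% = enzyme with DMSO and 100% = wells lacking pPAFAH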
Target sequence (Q13093 whole entry, looked up): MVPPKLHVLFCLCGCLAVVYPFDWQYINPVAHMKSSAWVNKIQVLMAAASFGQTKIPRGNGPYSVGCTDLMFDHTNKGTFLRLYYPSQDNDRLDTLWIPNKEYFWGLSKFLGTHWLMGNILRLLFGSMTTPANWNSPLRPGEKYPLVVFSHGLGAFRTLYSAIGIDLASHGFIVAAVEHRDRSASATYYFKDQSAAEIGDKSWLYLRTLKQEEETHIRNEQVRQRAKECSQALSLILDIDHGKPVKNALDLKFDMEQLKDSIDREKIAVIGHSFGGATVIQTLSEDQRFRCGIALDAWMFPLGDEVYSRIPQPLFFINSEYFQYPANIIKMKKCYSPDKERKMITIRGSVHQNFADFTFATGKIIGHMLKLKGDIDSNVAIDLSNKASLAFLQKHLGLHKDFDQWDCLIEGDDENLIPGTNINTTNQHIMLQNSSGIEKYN
TCR CD3 inh = inhibitors of human TCR-CD3 interaction, primary screen, biochemical, fluorescence, TAMRA-labeled TCR probe. inhibition, % at 9.4 µM. 360,000 compounds, 0.37% hits; in the data active = inhibition above about 19%;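 also: recombinant mutant TCR 2C K166C tagged with TAMRA read by polarization; 0% = receptor in buffer alone and 100% = receptor with positive control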
* hit, by the source's call; / = no result given. Hits are enriched below; roughly 2.3% of the tested compounds scored in any of these assays.

SMILES	SIAE inh	mABHD4 FP	HTRA1 inhibitor	pPAFAH inh	TCR CD3 inh
CS(=O)(=O)N1Cc2cc(Br)ccc2-n2nncc2C1	0	-2	/	/	-4
Cc1ccc(S(=O)(=O)Nc2cc(C(=O)N3CCC4(CC3)OCCO4)ccc2N2CCCCC2)cc1	0	-1	-7	21	-2
Cc1ccc(S(=O)(=O)N2CCN(C(=O)COC(=O)Cc3ccccc3)CC2)c(C)c1	0	-1	-11	31*	-5
Cc1ccc2nc(-c3ccc(CN4CCC(n5nnc6ccccc65)CC4)cc3)c(-c3ccccc3)nc2c1	-8	-9	/	/	4
COc1cccc(C2CCN(CC(=O)Nc3cc(Cl)ccc3OC)CC2O)c1 (stereo not drawn)	1	2	0	33*	2
CCCC(C)n1[nH]c(=O)c2c1NC(=O)CSC2c1ccc(OC)cc1 (stereo not drawn)	3	1	3	28*	2
O=C(Oc1ccc([N+](=O)[O-])cc1)N1CCC(N2CCCCC2)CC1	2	1	0	34*	-2
C[N+]1(C)C2CC(OC(=O)C(CO)c3ccccc3)CC1C1OC12 (stereo not drawn)	-3	-2	3	4	4
Cc1ccc2c(c1)cc1c(=O)n(CC(=O)N3CCC4(CC3)OCCO4)nc(C)n12	1	4	6	26*	4
CC(C)c1ccc(N2C(=O)NC(=O)/C(=C\C=C\c3ccco3)C2=O)cc1	-29	-3	/	29*	-12
CCOc1cccc(OCC)c2c(C)[n+](CC3CCCO3)c(C)c1-2 (stereo not drawn)	/	/	50*	19	/
CC(C)(C#CC(=O)O)OOC(c1ccccc1)(c1ccccc1)c1ccccc1	-2	-7	-26	31*	5
O=C(c1ccc(N2CCCCC2)c([N+](=O)[O-])c1)N1CCC2(CC1)OCCO2	-2	-2	2	34*	2
O=C(NCCN1CCC2(CC1)C(=O)NCN2c1ccccc1)c1ccc(Cl)c(Cl)c1	4	18	/	/	1
CCOP(=O)(CCP(=O)(OCC)OCC)OCC.C[CH2][Sn]([Cl])([Cl])[CH2]C	-4	28	8	/	-6
O=C(CN1C(=O)[C@@H](Cc2ccccc2)N=C(c2ccccc2)c2ccccc21)NC1CCCCC1	-8	-2	/	/	/
COc1cc2c(cc1O)C[C@H]1NCCc3cc4c(c-2c31)OCO4	3	14	19	25*	8
O=C1NC(=O)N(Cc2ccc(F)cc2)C(=O)/C1=C\c1ccc([N+](=O)[O-])s1	-45	-65	43*	26*	-45
COc1cc2c(cc1OC)-c1c3c(cc4c1[C@@H](C2)N(C)CC4)OCO3	6	10	10	18	3
O=C(NCCN1CCC2(CC1)C(=O)NCN2c1ccccc1)c1ccc(OC(F)(F)F)cc1	0	8	/	/	-5
CN1C(=O)NC(=O)[C@]2(Cc3ccccc3N3CCN(c4ccccc4)CC32)C1=O (stereo partly drawn)	-2	-5	9	15	1
CCOC(=O)c1c(-n2c(C)cc(C=C3C(=O)NC(=S)NC3=O)c2C)sc2c1CCCC2	/	/	4	25*	/
O=C(CN1C(=O)[C@@H](Cc2c[nH]c3ccccc23)N=C(c2ccccc2)c2ccccc21)NC1CCCCC1	2	1	/	/	/
CCOC(=O)[C@]1(C#N)[C@@H]2C=CC(C(N)=O)=CN2[C@@H](C(N)=O)[C@@H]1c1ccc(F)cc1	2	0	5	3	-9
O=C1NC(=O)N(Cc2ccc(F)cc2)C(=O)/C1=C\c1ccc(N2CCCC2)cc1	-26	-49	-10	26*	-7
SMILES	SIAE inh	mABHD4 FP	HTRA1 inhibitor	pPAFAH inh	TCR CD3 inh
Cc1ccccc1CCC[C@H](CC1CCCCC1)CN(C)C(=O)Oc1ccccc1	1	13	/	/	/
NC(Cc1cc(O)c(O)cc1O)C(=O)O (stereo not drawn)	/	/	/	84*	/
CCc1nn(CC(=O)N2CCC3(CC2)OCCO3)c(=O)c2cccn12	0	-1	3	1	-6
COc1ccc(CCNCC2CCCO2)cc1 (stereo not drawn)	2	7	-3	-4	12
N#CC(C#N)=NNc1ccc(-n2ccc(C(F)(F)F)n2)cc1	4	18	-10	16	-4
O=C1NC(=S)NC(=O)C1=Cc1ccc2c(c1)CCN2CCCCl	/	/	/	29*	/
N#CC1c2ccccc2-n2nncc2CN1C(=O)c1ccc([N+](=O)[O-])o1 (stereo not drawn)	-11	6	/	/	/
CCCOc1ccccc1C1SCC(=O)Nc2c1c(=O)[nH]n2C(C)CCC (stereo not drawn)	0	1	-3	-3	6
O=C1NC(=O)N(c2ccc(F)cc2)C(=O)/C1=C/c1ccc(N2CCOCC2)cc1	-5	11	0	6	-24
NP(=O)(OCC(F)(F)F)Oc1cccc2ccccc12 (stereo not drawn)	1	1	10	7	-1
O=C1NC(=O)[C@]2(Cc3ccccc3N3CCN(c4ccccc4)CC32)C(=O)N1c1ccccc1 (stereo partly drawn)	-5	-7	10	28*	7
COc1ccc(CN2C(=O)NC(=O)/C(=C/c3ccc([N+](=O)[O-])s3)C2=O)cc1	-8	-82	34	31*	-38
CCOC(=O)c1ccc2[nH]c(-c3ccc(S(=O)(=O)F)cc3)cc(=O)c2c1	-3	-12	13	28*	-3
CN1C(=O)CCS(=O)(=O)C1c1ccc(Cl)cc1 (stereo not drawn)	5	3	/	/	/
COc1cccc(N2C(=O)NC(=O)/C(=C/c3ccc([N+](=O)[O-])s3)C2=O)c1	-32	-54	21	33*	-52
Cc1cc(C)n(-c2ccc(NN=C(C#N)C#N)cc2)n1	6	14	13	28*	8
CC(C)C[C@H]1C(=O)N2CCCC2[C@]2(O)O[C@](NC(=O)[C@@H]3C=C4c5cccc6[nH]cc(c56)CC4N(C)C3)(C(C)C)C(=O)N12 (stereo partly drawn)	/	/	45*	17	/
Cc1ccc(C(=O)COC(=O)Cc2ccccc2)cc1	2	-3	1	8	1
O=C1NC(=O)N(CCc2ccc(F)cc2)C(=O)/C1=C/c1ccco1	-7	16	31	29*	-17
CCOP(=O)(C#CC(C)(C)C)C(C)(O)c1ccccc1 (stereo not drawn)	7	0	7	2	2
Cc1ccc(N2C(=O)/C(=C/c3ccc(CN(CCC#N)S(C)(=O)=O)o3)C(=O)NC2=S)cc1	/	/	18	28*	/
CC1CCC(C)(NS(=O)(=O)OCC(Cl)(Cl)Cl)CC1 (stereo not drawn)	-2	-4	-16	33*	-2
